Consider 18 compounds from ChEMBL document CHEMBL1136326, “New benzylidenethiazolidinediones as antibacterial agents” (2003).

Values after ≈ are worked out from the molar mass of the structure shown.

Type in all cases: functional
Experiment [1] can be described thus: Minimal inhibitory concentration (antibacterial activity) against […] ERY2 (SPNE). In outline:
(§1)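 Broth microdilution in cation-adjusted Mueller Hinton broth. Compounds in DMSO were diluted 1:10 with water to a 256 ug/mL solution, then serially 2-fold diluted, giving 0.06 to 64 μg/mL. Inoculum about 1 × 10^6 cfu/mL. Incubation at 35 C for 24 h. MIC is the lowest concentration that inhibits visible growth.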

In experiment [2] the test system is Enterococcus faecalis. Description: Minimal inhibitory concentration (antibacterial activity) against Enterococcus faecalis 7 (EFAE). In outline:
as §1

Experiment [3] concerns Staphylococcus aureus. The experiment is described as follows: Minimal inhibitory concentration (antibacterial activity) against Staphylococcus aureus Oxford (SAUR). In outline: as §1
Setting [4] is: Streptococcus pneumoniae, read-out: MIC.
[5] abbreviates: Enterococcus faecalis, read-out: MIC.
The mark [6] stands for this setting: Staphylococcus aureus, read-out: MIC.

Broadly, the MIC is the least concentration at which growth counts as inhibited. In the case of `CCCc1c(OCC(O)COc2ccc(/C=C3\CC(=O)NC3=O)cc2)ccc(Cl)c1Cl` (centres undefined), the minimum inhibitory concentration (MIC) was 64 µg/mL (≈ 138 µM) in experiment [1] (setting [4]), 64 µg/mL (≈ 138 µM) in experiment [2] (setting [5]) and over 64 µg/mL in experiment [3] (setting [6]).
For the compound `CCCc1c(OCC(O)COc2ccc(CC3SC(=O)NC3=O)cc2)ccc(Cl)c1Cl` (centres undefined), the MIC was 8 µg/mL (≈ 16.5 µM) in experiment [1] (setting [4]), 16 µg/mL (≈ 33 µM) in experiment [2] (setting [5]) and 8 µg/mL (≈ 16.5 µM) in experiment [3] (setting [6]).
For the compound `O=C1NC(=O)/C(=C/c2ccc(OCC(O)COc3ccc(Cl)c(Cl)c3Cl)cc2)S1` (centres undefined), the minimum inhibitory concentration (MIC) in experiment [1] (setting [4]), in experiment [2] (setting [5]) and in experiment [3] (setting [6]) was over 64 µg/mL each time.
In the case of `Cc1ccccc1OCC(O)COc1ccc(/C=C2\SC(=O)NC2=O)cc1` (centres undefined), the MIC in experiment [1] (setting [4]) was 32 µg/mL (≈ 83 µM); in experiment [2] (setting [5]), over 64 µg/mL; in experiment [3] (setting [6]), 64 µg/mL (≈ 166 µM).
As for `O=C1NC(=O)/C(=C/c2ccc(OCC(O)COc3ccc(Cl)c(Cl)c3)cc2)S1` (centres undefined), the minimum inhibitory concentration (MIC) in experiment [1] (setting [4]), in experiment [2] (setting [5]) and in experiment [3] (setting [6]) was over 64 µg/mL throughout.
As for `CCCc1ccccc1OCC(O)COc1ccc(/C=C2\SC(=O)NC2=O)cc1` (centres undefined), the MIC was 2 µg/mL (≈ 4.84 µM) in experiment [1] (setting [4]), over 64 µg/mL in experiment [2] (setting [5]) and 16 µg/mL (≈ 38.7 µM) in experiment [3] (setting [6]).
`CCCc1c(OC[C@H](O)COc2ccc(/C=C3\SC(=O)NC3=O)cc2)ccc(Cl)c1Cl`: the minimum inhibitory concentration (MIC) is 1 µg/mL (≈ 2.07 µM) in experiment [1] (setting [4]), 64 µg/mL (≈ 133 µM) in experiment [2] (setting [5]) and 1 µg/mL (≈ 2.07 µM) in experiment [3] (setting [6]).
As to `O=C1NC(=O)/C(=C/c2ccc(OCC(O)COc3ccccc3)cc2)S1` (centres undefined), the MIC is 64 µg/mL (≈ 172 µM) in experiment [1] (setting [4]), over 64 µg/mL in experiment [2] (setting [5]) and over 64 µg/mL in experiment [3] (setting [6]).
In the case of `CCCc1c(OCCCOc2ccc(/C=C3\SC(=O)NC3=O)cc2)ccc(Cl)c1Cl`, the MIC in experiment [1] (setting [4]), in experiment [2] (setting [5]) and in experiment [3] (setting [6]) was over 64 µg/mL throughout.
`CCCc1c(OCC(O)COc2ccc(/C=C3\NC(=O)NC3=O)cc2)ccc(Cl)c1Cl` (centres undefined): the MIC in experiment [1] (setting [4]), in experiment [2] (setting [5]) and in experiment [3] (setting [6]) was 4 µg/mL (≈ 8.6 µM) throughout.
With `CCCc1c(OCC(O)COc2ccc(/C=C3\SC(=O)N(C)C3=O)cc2)ccc(Cl)c1Cl` (stereo in doubt; 12), the figures for the MIC in experiment [1], in experiment [2] and in experiment [3] were 1 µg/mL (≈ 2.01 µM), 4 µg/mL (≈ 8.06 µM) and 8 µg/mL (≈ 16.1 µM), respectively.
As for `CCCc1c(OC[C@@H](O)COc2ccc(/C=C3\SC(=O)NC3=O)cc2)ccc(Cl)c1Cl`, the MIC was determined as 2 µg/mL (≈ 4.15 µM) in experiment [1] (setting [4]), 4 µg/mL (≈ 8.29 µM) in experiment [2] (setting [5]) and 2 µg/mL (≈ 4.15 µM) in experiment [3] (setting [6]).
With `CCCc1c(OCC(O)COc2ccc(/C=C3\OC(=O)NC3=O)cc2)ccc(Cl)c1Cl` (centres undefined), the minimal inhibitory concentration (MIC) was found to be 32 µg/mL (≈ 68.6 µM) in experiment [1] (setting [4]), 16 µg/mL (≈ 34.3 µM) in experiment [2] (setting [5]) and 16 µg/mL (≈ 34.3 µM) in experiment [3] (setting [6]).
Take `CCCc1c(OCC(=O)COc2ccc(/C=C3\SC(=O)NC3=O)cc2)ccc(Cl)c1Cl`: the MIC in experiment [1] (setting [4]), in experiment [2] (setting [5]) and in experiment [3] (setting [6]) was over 64 µg/mL in each case.
As to `CCCc1cc(Cl)c(Cl)cc1OCC(O)COc1ccc(/C=C2\SC(=O)NC2=O)cc1` (centres undefined), the MIC was 4 µg/mL (≈ 8.29 µM) in experiment [1] (setting [4]), 8 µg/mL (≈ 16.6 µM) in experiment [2] (setting [5]) and 8 µg/mL (≈ 16.6 µM) in experiment [3] (setting [6]).
In the case of `CCCc1c(OCC(O)COc2ccc(/C=C3\SC(=O)N(C)C3=O)cc2)ccc(Cl)c1Cl` (stereo in doubt; 6), the MIC in experiment [1], in experiment [2] and in experiment [3] was over 64 µg/mL in each case.
As to `CCc1ccccc1OCC(O)COc1ccc(/C=C2\SC(=O)NC2=O)cc1` (centres undefined), the minimum inhibitory concentration (MIC) amounted to 16 µg/mL (≈ 40.1 µM) in experiment [1] (setting [4]), 32 µg/mL (≈ 80.1 µM) in experiment [2] (setting [5]) and 16 µg/mL (≈ 40.1 µM) in experiment [3] (setting [6]).
Turning to `CCCc1c(OCC(N)COc2ccc(/C=C3\SC(=O)NC3=O)cc2)ccc(Cl)c1Cl` (centres undefined), the values for the MIC in experiment [1] (setting [4]), in experiment [2] (setting [5]) and in experiment [3] (setting [6]) were 2 µg/mL (≈ 4.15 µM), 32 µg/mL (≈ 66.5 µM) and 16 µg/mL (≈ 33.2 µM), respectively.
